From ChEMBL document CHEMBL4837222, “Design and synthesis of novel benzothiophene analogs as selective estrogen receptor covalent antagonists against breast cancer” (Eur J Med Chem, 2021)
Activity calls are given as the source filed them. The rule behind the calls is not given here.

What was measured:
[1] = tested on: MCF7; assay: Cell cycle arrest in human MCF7 cells assessed as accumulation at S phase at 1 uM measured after 48 hrs by propidium iodide staining based flow cytometric analysis (reference value: 63.32%); format: functional
[2] = tested on: MCF7; assay: Cell cycle arrest in human MCF7 cells assessed as accumulation at G0/G1 phase at 5 uM measured after 48 hrs by propidium iodide staining based flow cytometric analysis (reference value: 24.44%); format: functional
[3] = tested on: MCF7; assay: Induction of apoptosis in human MCF7 cells assessed as necrotic cells at 1 uM incubated for 24 hrs by AnnexinV-FITC/propidium iodide staining based flow cytometric analysis (reference value: 0.4%); format: functional
[4] = tested on: MCF7; assay: Cell cycle arrest in human MCF7 cells assessed as accumulation at G2/M phase at 5 uM measured after 48 hrs by propidium iodide staining based flow cytometric analysis (reference value: 12.24%); format: functional
[5] = tested on: MCF7; assay: Induction of apoptosis in human MCF7 cells assessed as live cells at 1 uM incubated for 24 hrs by AnnexinV-FITC/propidium iodide staining based flow cytometric analysis (reference value: 98.1%); format: functional
[6] = tested on: MCF7; assay: Downregulation of ERalpha expression in human MCF7 cells at 0.5 uM incubated for 24 hrs by Western blot assay; format: functional, cell-based
Summary of the method: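 MCF-7 cells were kept in phenol red-free DMEM/F12 with 10% serum for 72 h before plating, then treated at 125, 250 and 500 nM for 24 h. Cells were lysed in RIPA buffer, protein was measured by BCA, and equal amounts were run on 10% SDS-PAGE and transferred to PVDF. ERα band intensity was normalized to GAPDH in each repeat.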

[7] = tested on: MCF7; assay: Cell cycle arrest in human MCF7 cells assessed as accumulation at G0/G1 phase at 10 uM measured after 48 hrs by propidium iodide staining based flow cytometric analysis (reference value: 24.44%); format: functional
[8] = tested on: MCF7; assay: Induction of apoptosis in human MCF7 cells assessed as early apoptotic cells at 5 uM incubated for 24 hrs by Annexin-V-FITC/propidium iodide staining based flow cytometric analysis (reference value: 0.8%); format: functional
[9] = tested on: MCF7; assay: Induction of apoptosis in human MCF7 cells assessed as necrotic cells at 10 uM incubated for 24 hrs by AnnexinV-FITC/propidium iodide staining based flow cytometric analysis (reference value: 0.4%); format: functional
[10] = tested on: MCF7; assay: Induction of apoptosis in human MCF7 cells assessed as early apoptotic cells at 1 uM incubated for 24 hrs by AnnexinV-FITC/propidium iodide staining based flow cytometric analysis (reference value: 0.8%); format: functional
[11] = Lipophilicity, logD of compound; format: physicochemical; conditions: octanol/water
[12] = biological target: T1, Estrogen receptor (Homo sapiens) (UniProt P03372); assay: Covalent antagonist activity at ERalpha in human MCF7 cells assessed as decrease in estradiol-induced GREB1 mRNA expression level at 0.25 to 10 uM measured after 24 hrs by RT-PCR analysis; format: cell-based; conditions: filed as antagonist, dose 0.25-10 µM
T1 sequence (whole entry): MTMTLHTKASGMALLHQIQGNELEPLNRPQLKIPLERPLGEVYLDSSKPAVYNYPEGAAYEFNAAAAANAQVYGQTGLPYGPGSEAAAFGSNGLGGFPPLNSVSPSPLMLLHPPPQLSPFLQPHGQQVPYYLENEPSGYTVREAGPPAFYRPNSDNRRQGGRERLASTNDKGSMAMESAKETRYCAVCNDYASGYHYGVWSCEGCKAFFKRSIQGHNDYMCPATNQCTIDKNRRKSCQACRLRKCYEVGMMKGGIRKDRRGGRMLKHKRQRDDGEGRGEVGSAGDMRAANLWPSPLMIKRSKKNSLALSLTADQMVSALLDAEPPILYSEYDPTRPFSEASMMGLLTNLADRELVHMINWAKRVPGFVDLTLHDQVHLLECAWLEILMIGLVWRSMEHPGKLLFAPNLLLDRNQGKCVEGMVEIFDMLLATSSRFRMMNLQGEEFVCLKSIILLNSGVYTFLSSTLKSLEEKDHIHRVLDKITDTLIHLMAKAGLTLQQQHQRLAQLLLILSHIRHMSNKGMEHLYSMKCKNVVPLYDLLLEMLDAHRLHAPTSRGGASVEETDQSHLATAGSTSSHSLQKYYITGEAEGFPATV
Summary of the method: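 MCF-7 cells stimulated with estradiol, then co-incubated 24 h with compound at 0.25, 0.5, 1 and 10 µM. RNA was reverse-transcribed and GREB1 or TFF1 measured by SYBR Green qPCR: 95 °C 10 min, then 40 cycles of 95 °C 5 s, 60 °C 60 s, 95 °C 15 s. Normalised to GAPDH, ΔΔCT method.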

[13] = tested on: Ishikawa; assay: Antiproliferative activity against human Ishikawa cells assessed as reduction in cell growth incubated for 48 hrs by CCK8 assay; format: functional, cell-based
Summary of the method: (§1)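 CCK-8 viability assay. Cells seeded at 4000/well in 10% FBS medium for 24 h, then given compound diluted from DMSO stocks into 2% FBS medium at 100, 50, 25, 12.5, 6.25 and 3.125 µM (0.1% DMSO final). After 48 h, CCK-8 was added (0.5 mg/mL) for 2 h at 37 °C and OD450 read. Triplicates; IC50 fitted from mean viability.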

[14] = Half life in rat liver microsomes; format: ADME, Microsome
[15] = tested on: MCF7; assay: Antiproliferative activity against human MCF7 cells assessed as reduction in cell growth incubated for 48 hrs by CCK8 assay; format: functional, cell-based; conditions: MCF7, 48 h; summary of the method: as §1
[16] = tested on: MCF7; assay: Cell cycle arrest in human MCF7 cells assessed as accumulation at G0/G1 phase at 1 uM measured after 48 hrs by propidium iodide staining based flow cytometric analysis (reference value: 24.44%); format: functional
[17] = tested on: MCF7; assay: Induction of apoptosis in human MCF7 cells assessed as necrotic cells at 5 uM incubated for 24 hrs by AnnexinV-FITC/propidium iodide staining based flow cytometric analysis (reference value: 0.4%); format: functional
[18] = tested on: MCF7; assay: Induction of apoptosis in human MCF7 cells assessed as late apoptotic cells at 5 uM incubated for 24 hrs by AnnexinV-FITC/propidium iodide staining based flow cytometric analysis (reference value: 0.7%); format: functional
[19] = tested on: MCF7; assay: Downregulation of ERalpha expression in human MCF7 cells at 5 uM incubated for 24 hrs by DAPI staining based immunofluorescence microscopy; format: functional, cell-based
Summary of the method: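 MCF-7 cells on glass slides treated 24 h at 5 µM, washed with PBS and fixed with pre-cooled acetone. ERα immunostained with a red fluorescent label, nuclei counterstained with DAPI; ERα fluorescence intensity quantified.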

[20] = biological target: T1, Estrogen receptor (Homo sapiens); assay: Covalent antagonist activity at ERalpha receptor in human ishikawa cells assessed as suppression of E2-stimulated PGR expression at 0.25 to 10 uM measured after 3 days by RT-PCR analysis; format: cell-based; conditions: filed as antagonist, dose 0.25-10 µM, time 3.0 day
Summary of the method: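 Ishikawa cells stimulated with E2 and exposed 3 days to compound at 0.25, 0.5, 1 and 10 µM. PGR mRNA quantified by SYBR Green real-time PCR, normalised to GAPDH, ΔΔCT method.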

[21] = tested on: MCF7; assay: Cell cycle arrest in human MCF7 cells assessed as accumulation at G2/M phase at 10 uM measured after 48 hrs by propidium iodide staining based flow cytometric analysis (reference value: 12.24%); format: functional
[22] = tested on: MCF7; assay: Induction of apoptosis in human MCF7 cells assessed as early apoptotic cells at 10 uM incubated for 24 hrs by AnnexinV-FITC/propidium iodide staining based flow cytometric analysis (reference value: 0.8%); format: functional

O=C(/C=C/CNCCOc1ccc(Oc2c(-c3ccc(F)cc3)sc3cc(O)ccc23)cc1)N1CCC1 gave an Activity [1] of 51.43%, an Activity [2] of 37.54% and an Activity [3] of 0.2%. The Activity [4] was 15.48%, the Activity [5] was 97.8% and the inhibition [6] was “Active”. For the same compound, the Activity [7] was 42.95%, the Activity [8] was 5.3% and the Activity [9] was 0.5%. The Activity [10] was 0.8%, the logD [11] was 1.67 and the inhibition [12] was “Dose-Dependent Effect”. It also gave an IC50 [13] of 6.56 µM, a half-life [14] of 38.1 min and an IC50 [15] of 7.34 µM. For the same compound, the Activity [16] was 31.21%, the Activity [17] was 0.4% and the Activity [18] was 6.4%. For the same compound, the inhibition [19] was “Active”, the inhibition [20] was “Active” and the Activity [21] was 18.3%. It also gave an Activity [22] of 12.5%.
